# Assay results gathered from unrelated publications.
# Lines come from different studies, so protocols differ.
# Target: Acetylcholinesterase (ACHE, Homo sapiens, UniProt P22303)
# Read-out: enzyme activity
# Action: inhibitor
Compound,technique,IC50 [nM]
CCc1cccc(C)c1NC(=O)CSc1nnc(COc2ccc3ccccc3c2)n1-c1ccccc1,Ellman,1420
O=c1cc(CSc2ccc(N=Cc3cccc(O)c3)cc2)occ1O,Ellman,3640
COc1cc(-c2nc3ccccc3s2)cc(NC(C)=O)c1OCC(=O)N[C@@H](C)C(=O)O,Ellman,> 289000
CC(C)c1cc2c(c(O)c1O)[C@@]13CCCC(C)(C)[C@@H]1C[C@@H]2OC3=O,,0.81
O=c1cc(CSc2ccc(N=Cc3ccccc3F)cc2)occ1O,Ellman,4100
COc1cc(-c2nc3ccccc3s2)cc2c1OCC(=O)N2CC(=O)N[C@H](C(=O)O)C(C)C,Ellman,> 273000
O=C(CSc1nnc(COc2ccc3ccccc3c2)n1-c1ccccc1)Nc1ccccc1,Ellman,1870
CC(C)c1cc2c(c(O)c1O)[C@@]13CCCC(C)(C)[C@@H]1[C@@H](O)[C@@H]2OC3=O,,0.98
O=c1cc(CSc2ccc(N=Cc3cccc(F)c3)cc2)occ1O,Ellman,26300
COc1cc(-c2nc3ccccc3s2)cc2c1OCC(=O)N2CC(=O)N[C@@H](C)C(=O)O,Ellman,> 290000
Cc1cccc(C)c1NC(=O)CSc1nnc(COc2ccc3ccccc3c2)n1-c1ccccc1,Ellman,1010
O=c1cc(CSc2ccc(N=Cc3ccc(Br)cc3)cc2)occ1O,Ellman,570
CCOc1cccc(NC(=O)CSc2nnc(COc3ccc4ccccc4c3)n2-c2ccccc2)c1,Ellman,1150
COc1cc(-c2nc3ccccc3s2)cc2c1OCC(=O)N2CC(=O)N[C@@H](CC(C)C)C(=O)O,Ellman,> 265000
O=c1cc(CSc2ccc(N=Cc3ccc(O)cc3)cc2)occ1O,Ellman,5060
